Test results taken from PubChem BioAssay.
Activity calls are given as the source filed them.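 The calls were made as follows: active = duplicate-averaged activation above buffer control mean plus 5 SD of those controls; inactive = the rest.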

assay: nonspecific flux increase, KCNQ1-free cells – parental CHO cells, counter-screen for KCNQ1 potentiator project (AID 493006); conditions: parental CHO-K1 cells, FluxOR thallium flux, at 10 µM; stronger effect = higher value;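 as to activation: fluorescence ratio of max minus min over baseline after K+ and Tl+ depolarization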
Summary of the method: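 Assay system: parental CHO-K1 cells lacking KCNQ1, loaded with FluxOR thallium dye; timing: dye 90 min RT, compound 20 min RT; signal: kinetic thallium-flux fluorescence; repeats: duplicate wells per compound, percent values averaged; benchmarks: buffer and R-L3 controls; reagent: Potassium/thallium depolarization pulse; read-out: fluorescence change ratio scaled 0% buffer, 100% R-L3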

SMILES	outcome	activation
CCC1CCCCN1S(=O)(=O)c1ccc(NC(=O)c2cccnc2)cc1 (centres undefined)	inactive	
S=C(Nc1ccc(Br)cc1)N1CCn2cccc2C1c1cccnc1 (centres undefined)	inactive	
COc1cccc(C(=O)COc2ccc(NC(=O)c3ccccc3)cc2)c1	inactive	
O=C(O)c1ccc2c(c1)C(=O)N(c1ccc(Cl)cn1)C2=O	inactive	
CN(C(=O)c1cc(COc2c(F)cccc2F)on1)C1CCOC1 (centres undefined)	inactive	
COc1cccc(/C=N/NC(=O)C(C)n2nc(C)c([N+](=O)[O-])c2C)c1O (centres undefined)	inactive	
Cc1cc(C)c(NC(=O)CN2C(=O)NC3(CCCc4ccccc43)C2=O)c(Cl)c1 (centres undefined)	inactive	
CN(CCCNC(=O)CSc1cc(=O)n(C)c2ccc(Cl)cc12)Cc1ccccc1	inactive	
Cc1ccccc1NC(=S)NNC(=O)c1csc2c1CCC(C)C2 (centres undefined)		174% (active)
CCC(O)(CC)C(=O)NN(C(=O)CCl)c1ccccc1	inactive	
S=c1sc2c(Cl)ncnc2n1-c1ccccc1		302% (active)
COc1cccc(C(=O)Nc2nc(-c3ccccc3)c(-c3ccccc3)o2)c1		145% (active)
Cc1ccc(Cc2c[nH]c(=S)s2)cc1		348% (active)
COc1ccc(-n2c(=S)[nH]c3c(oc4ccccc43)c2=O)cc1	inactive	
O=C(O)CSc1c2c(nc3cc(C(=O)Nc4cccc(C(F)(F)F)c4)ccc13)CCC2	inactive	
CCOC(=O)c1sc(NN=C(C(=O)OC)C(=O)OC)c(C(=O)OCC)c1C		185% (active)
Cc1ccc(-c2csc3ncnc(SCc4ccc(C(=O)O)cc4)c23)cc1		197% (active)
CC(C)[N+]1(C)[C@@H]2CC[C@H]1CC(OC(=O)C(CO)c1ccccc1)C2 (some centres undefined)	inactive	
C/C(=N\NC(=O)C(C)Sc1ccccc1)c1ccc([N+](=O)[O-])cc1 (centres undefined)	inactive	
COCCOC(=O)N/C=C\c1nc2ccccc2c(=O)[nH]1	inactive	

SMILES	outcome	activation
COc1ccc2nc(N3C(=O)/C(=C/c4ccccc4)NC3=S)sc2c1		380% (active)
O=C(CSc1nc(=O)n2ccccc2n1)NCc1ccccc1	inactive	
O=C(NC(=S)Nc1ccc(N2CCOCC2)c(Cl)c1)c1sc2ccccc2c1Cl	inactive	
CC(=O)O[C@H]1CSC[C@H]1NC(=O)c1ccccc1	inactive	
COc1ccc(C(=O)NNC(=O)C(=O)Nc2ccc(C)cc2)cc1		254% (active)
COc1ccccc1-n1cnc2cc(NCc3ccco3)ccc21	inactive	
CCc1ccc2[nH]c(O)c(N=Nc3nc(-c4ccccc4)cs3)c2c1		186% (active)
O=S(=O)(CC(CN1CCCC1)N1CCCC1)c1ccc2ccccc2c1 (centres undefined)	inactive	
C=CCn1c(O)c(N=NC(=S)Nc2cccc(OC)c2)c2ccccc21		186% (active)
CSc1nccc(-c2nn(-c3ccc(C)cc3)ccc2=O)n1	inactive	
CCN1c2ccccc2-c2nc3ccccc3n2C1c1cccnc1 (centres undefined)	inactive	
COC(=O)c1ccc(/C=C/c2ccc3cccc(OC)c3n2)cc1	inactive	
CCSc1nc2c(sc3ccccc32)c(=O)n1C(C)C		310% (active)
COc1ccc(NC(=O)C(=O)NNC(=O)c2cccs2)cc1		177% (active)
CCCn1c(NC(=O)CN2C(=O)NC3(CCCC3)C2=O)nc2ccccc21	inactive	
COc1ccc(C2NC(c3ccc(OC)c(OC)c3OC)C(C)C(=O)C2C)c(OC)c1OC (centres undefined)	inactive	
COC(=O)c1sc(-c2ccccc2)cc1NC(=O)C1CC1	inactive	
CN1C(=O)C2(Oc3ccccc3C3CC(c4ccccc4)=NN32)c2ccccc21 (centres undefined)	inactive	
O=C1c2cccc3cccc(c23)C(=O)N1c1cccc(O)c1	inactive	
